# What was measured:
# Progesterone receptor [1] = biological target: T1, Progesterone receptor (Homo sapiens, UniProt P06401); assay: Effective concentration for half-maximal activation of human progesterone receptor expressed in CV-1 cells; format: cell-based
# T1 sequence (P06401 whole entry): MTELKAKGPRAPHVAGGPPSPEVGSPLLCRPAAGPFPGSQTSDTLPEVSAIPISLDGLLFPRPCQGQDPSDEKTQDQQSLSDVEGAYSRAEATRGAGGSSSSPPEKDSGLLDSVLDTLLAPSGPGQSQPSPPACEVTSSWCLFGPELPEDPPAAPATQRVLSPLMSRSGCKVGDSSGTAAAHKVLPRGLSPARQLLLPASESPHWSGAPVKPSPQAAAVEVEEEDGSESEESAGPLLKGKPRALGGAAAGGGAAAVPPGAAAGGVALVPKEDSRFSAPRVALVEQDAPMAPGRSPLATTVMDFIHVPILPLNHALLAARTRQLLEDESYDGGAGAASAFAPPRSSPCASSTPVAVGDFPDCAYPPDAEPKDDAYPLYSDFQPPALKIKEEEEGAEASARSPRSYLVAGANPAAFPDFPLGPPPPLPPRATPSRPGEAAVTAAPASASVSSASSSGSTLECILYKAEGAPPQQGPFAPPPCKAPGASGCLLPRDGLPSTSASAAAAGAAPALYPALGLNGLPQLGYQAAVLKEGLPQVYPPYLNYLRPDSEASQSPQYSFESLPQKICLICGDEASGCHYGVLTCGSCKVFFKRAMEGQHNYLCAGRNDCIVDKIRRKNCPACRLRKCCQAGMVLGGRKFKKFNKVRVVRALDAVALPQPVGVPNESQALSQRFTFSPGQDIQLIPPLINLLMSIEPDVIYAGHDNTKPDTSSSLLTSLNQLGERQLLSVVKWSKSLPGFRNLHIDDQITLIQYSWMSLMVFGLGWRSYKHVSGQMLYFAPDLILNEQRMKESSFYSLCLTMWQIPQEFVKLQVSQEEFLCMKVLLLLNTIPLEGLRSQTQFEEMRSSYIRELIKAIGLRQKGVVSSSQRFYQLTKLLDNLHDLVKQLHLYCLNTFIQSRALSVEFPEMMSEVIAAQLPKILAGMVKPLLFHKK
# Progesterone receptor [2] = biological target: T1, Progesterone receptor; assay: Binding affinity for baculovirus-expressed human progesterone receptor isoform A
# [3] = biological target: T2, Progesterone receptor (Rattus norvegicus) (UniProt Q63449); assay: Fold induction as increase in BrdU labeling index over estrone treatment alone in lobular-aveolar rat mammary buds by progestin treatment; format: functional
# T2 sequence (whole entry): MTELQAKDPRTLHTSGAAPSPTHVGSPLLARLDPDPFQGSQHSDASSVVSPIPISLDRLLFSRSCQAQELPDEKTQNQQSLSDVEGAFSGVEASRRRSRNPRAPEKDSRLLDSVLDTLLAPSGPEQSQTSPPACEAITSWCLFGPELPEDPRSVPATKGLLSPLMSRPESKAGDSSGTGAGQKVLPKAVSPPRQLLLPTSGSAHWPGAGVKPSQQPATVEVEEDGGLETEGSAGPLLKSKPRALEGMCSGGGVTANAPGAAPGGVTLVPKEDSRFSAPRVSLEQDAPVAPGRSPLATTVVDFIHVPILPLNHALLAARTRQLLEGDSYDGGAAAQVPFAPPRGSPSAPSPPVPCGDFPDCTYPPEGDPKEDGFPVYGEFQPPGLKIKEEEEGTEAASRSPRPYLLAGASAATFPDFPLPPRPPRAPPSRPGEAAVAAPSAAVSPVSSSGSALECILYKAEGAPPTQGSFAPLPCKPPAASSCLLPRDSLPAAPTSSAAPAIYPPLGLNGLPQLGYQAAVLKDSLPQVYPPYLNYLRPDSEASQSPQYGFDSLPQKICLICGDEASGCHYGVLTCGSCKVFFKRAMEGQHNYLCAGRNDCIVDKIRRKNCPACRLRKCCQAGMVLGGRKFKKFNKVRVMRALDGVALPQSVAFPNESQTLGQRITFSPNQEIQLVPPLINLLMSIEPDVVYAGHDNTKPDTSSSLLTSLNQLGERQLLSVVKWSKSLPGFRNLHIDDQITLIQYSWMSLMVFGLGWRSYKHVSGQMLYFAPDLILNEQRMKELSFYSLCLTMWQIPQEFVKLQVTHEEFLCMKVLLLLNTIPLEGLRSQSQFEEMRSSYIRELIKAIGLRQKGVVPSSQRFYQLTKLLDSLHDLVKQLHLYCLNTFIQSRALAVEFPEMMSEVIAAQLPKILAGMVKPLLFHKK
# Method in brief: (§1)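 Ovariectomized Sprague-Dawley rats, 4-5 weeks old, groups of 4-5, given estrone 10 µg sc plus oral compound in corn oil (0.5 mL) for 3 days. On day 4, BrdU 200 mg/kg ip; mammary glands taken 3 h later. Frozen sections stained with anti-BrdU/FITC. Labeling index = labeled/lobular area, averaged over 12 fields per gland, as fold over estrone alone.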
# [4] = biological target: T2, Progesterone receptor (Rattus norvegicus); assay: Fold induction as increase in BrdU labeling index over estrone treatment alone in lobular-aveolar rat mammary buds by progestin treatment at 3 mg/kg; format: functional, organism-based; set-up: dose 3 mg/kg; method in brief: as §1
# Glucocorticoid receptor = biological target: T3, Glucocorticoid receptor (Homo sapiens, UniProt P04150); assay: Binding affinity for baculovirus-expressed human glucocorticoid receptor
# T3 sequence (P04150 whole entry): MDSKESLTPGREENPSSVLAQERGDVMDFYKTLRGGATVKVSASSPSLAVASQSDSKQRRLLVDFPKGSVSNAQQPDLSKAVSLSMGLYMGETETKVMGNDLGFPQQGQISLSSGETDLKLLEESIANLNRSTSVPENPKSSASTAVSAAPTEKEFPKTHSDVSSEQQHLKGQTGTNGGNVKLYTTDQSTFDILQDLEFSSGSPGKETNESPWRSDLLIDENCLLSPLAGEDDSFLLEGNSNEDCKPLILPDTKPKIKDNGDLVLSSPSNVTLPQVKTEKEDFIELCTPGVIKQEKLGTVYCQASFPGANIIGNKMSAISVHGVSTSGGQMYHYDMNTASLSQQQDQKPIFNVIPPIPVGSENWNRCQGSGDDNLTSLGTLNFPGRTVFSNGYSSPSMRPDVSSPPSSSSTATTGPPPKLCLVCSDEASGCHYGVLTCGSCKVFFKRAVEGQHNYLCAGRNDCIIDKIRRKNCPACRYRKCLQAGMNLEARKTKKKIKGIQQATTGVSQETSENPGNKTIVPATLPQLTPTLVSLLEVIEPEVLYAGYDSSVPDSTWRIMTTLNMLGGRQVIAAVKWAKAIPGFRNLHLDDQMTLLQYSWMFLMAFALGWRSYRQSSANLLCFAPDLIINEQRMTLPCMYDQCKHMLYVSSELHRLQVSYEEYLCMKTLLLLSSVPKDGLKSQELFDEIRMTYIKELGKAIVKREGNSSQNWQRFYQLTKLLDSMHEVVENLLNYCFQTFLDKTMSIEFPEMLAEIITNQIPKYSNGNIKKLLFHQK
# [5] = biological target: T4, Progesterone receptor (Homo sapiens) (UniProt P06401); assay: Efficacy for progesterone receptor relative to progesterone
# T4 sequence (whole entry): T1 sequence (P06401 whole entry)
# [6] = biological target: T5, Progesterone receptor (Mus musculus) (UniProt Q00175); assay: Effect on pregnancy in mice as percent pregnant at 3 mg/mouse dose with simultaneous 0.5 mg RU-486 dose; format: functional
# T5 sequence (whole entry): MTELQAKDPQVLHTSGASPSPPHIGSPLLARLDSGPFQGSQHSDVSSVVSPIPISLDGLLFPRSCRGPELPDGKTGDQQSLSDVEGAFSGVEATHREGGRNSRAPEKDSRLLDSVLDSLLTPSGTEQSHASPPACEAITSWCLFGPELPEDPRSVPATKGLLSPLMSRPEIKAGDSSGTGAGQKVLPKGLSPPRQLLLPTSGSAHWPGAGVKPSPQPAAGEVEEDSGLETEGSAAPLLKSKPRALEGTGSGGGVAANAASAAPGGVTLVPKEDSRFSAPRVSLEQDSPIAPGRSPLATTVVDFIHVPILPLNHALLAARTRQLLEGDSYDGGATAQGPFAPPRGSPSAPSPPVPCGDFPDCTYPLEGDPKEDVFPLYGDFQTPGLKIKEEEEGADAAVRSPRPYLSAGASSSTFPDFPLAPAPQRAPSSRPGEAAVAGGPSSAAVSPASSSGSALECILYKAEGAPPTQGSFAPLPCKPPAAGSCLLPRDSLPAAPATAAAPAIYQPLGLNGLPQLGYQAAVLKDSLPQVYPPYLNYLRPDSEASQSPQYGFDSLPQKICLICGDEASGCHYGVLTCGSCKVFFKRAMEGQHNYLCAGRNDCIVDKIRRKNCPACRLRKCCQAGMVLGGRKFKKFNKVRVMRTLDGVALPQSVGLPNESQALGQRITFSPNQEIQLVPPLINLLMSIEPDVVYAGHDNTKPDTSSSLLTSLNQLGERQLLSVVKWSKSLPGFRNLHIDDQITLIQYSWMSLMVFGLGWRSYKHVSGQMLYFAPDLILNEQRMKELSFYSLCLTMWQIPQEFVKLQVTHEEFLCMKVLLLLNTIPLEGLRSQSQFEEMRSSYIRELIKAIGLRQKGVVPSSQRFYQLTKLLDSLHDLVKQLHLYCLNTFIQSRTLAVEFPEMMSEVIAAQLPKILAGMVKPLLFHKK
# Method in brief: (§2)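 Mature virgin ICR mice, 10-12 weeks old, mated overnight; vaginal plug marks day 1. Oral RU486 0.5 mg (~15 mg/kg), alone or with test compound (mg/mouse), on days 2-4. Compounds in ethanol diluted with corn oil, 0.1 mL. Oil controls. Necropsy on day 8 to count corpora lutea and implantation sites and to score pregnancy. Student t-test.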
# [7] = biological target: T5, Progesterone receptor (Mus musculus); assay: Effect on pregnancy in mice as implantation at 3 mg/mouse dose with simultaneous 0.5 mg RU-486 dose; format: functional; method in brief: as §2
# [8] = biological target: T5, Progesterone receptor (Mus musculus); assay: Effect on pregnancy in mice as percent pregnant at 1 mg/mouse dose with simultaneous 0.5 mg RU-486 dose; format: functional; method in brief: as §2
# [9] = biological target: T5, Progesterone receptor (Mus musculus); assay: Effect on pregnancy in mice as number pregnant/mated at 1 mg/mouse dose with simultaneous 0.5 mg RU-486 dose; out of 10; format: functional; method in brief: as §2
# [10] = biological target: T5, Progesterone receptor (Mus musculus); assay: Effect on pregnancy in mice as number pregnant/mated at 3 mg/mouse dose with simultaneous 0.5 mg RU-486 dose; out of 10; format: functional; method in brief: as §2
# [11] = biological target: T5, Progesterone receptor (Mus musculus); assay: Effect on pregnancy in mice as corpora lutea at 1 mg/mouse dose with simultaneous 0.5 mg RU-486 dose; format: functional, organism-based; method in brief: as §2
# [12] = biological target: T5, Progesterone receptor (Mus musculus); assay: Effect on pregnancy in mice as corpora lutea at 3 mg/mouse dose with simultaneous 0.5 mg RU-486 dose; format: functional, organism-based; method in brief: as §2
# [13] = biological target: T5, Progesterone receptor (Mus musculus); assay: Effect on pregnancy in mice as implantation at 1 mg/mouse dose with simultaneous 0.5 mg RU-486 dose; format: functional; method in brief: as §2
compound,measurement,setting,value
"CC1=CC(C)(C)Nc2ccc3c(c21)C(c1cccc(Cl)c1)Oc1ccc(F)cc1-3 (single isomer, unassigned; (+)) [listing 1 of 2 here]",EC50,Progesterone receptor [1],135 nM
same,Ki,Progesterone receptor [2],30 nM
C[C@]12CC[C@@H]3c4ccc(O)cc4CC[C@H]3[C@@H]1CCC2=O,Fold induction,[3],1
same,Fold induction,[4],24
CC1=CC(C)(C)Nc2ccc3c(c21)C(c1cccc(Cl)c1)Oc1ccc(Cl)cc1-3 (racemic),Ki,Glucocorticoid receptor,6.3 nM
same,Efficacy,[5],95
CC1=CC(C)(C)Nc2ccc3c(c21)C(c1ccc(Cl)c(C)c1)Oc1ccc(F)cc1-3 (racemic) [listing 1 of 2 here],Efficacy,[5],97
CC1=CC(C)(C)Nc2ccc3c(c21)C(c1cccc(Cl)c1)Oc1ccc(F)cc1-3 (racemic) [listing 1 of 2 here],Ki,Glucocorticoid receptor,133 nM
CC1=CC(C)(C)Nc2ccc3c(c21)C(c1ccc(Cl)c(C)c1)Oc1ccc(Cl)cc1-3 (racemic),Ki,Glucocorticoid receptor,14 nM
same,Efficacy,[5],73
"CC1=CC(C)(C)Nc2ccc3c(c21)C(c1ccc(Cl)c(C)c1)Oc1ccc(F)cc1-3 (single isomer, unassigned; (-)) [listing 1 of 2 here]",Efficacy,[5],99
same,Fold induction,[4],2.5
CC1=CC(C)(C)Nc2ccc3c(c21)C(c1ccc(Cl)c(C)c1)Oc1ccc(F)cc1-3 (racemic) [listing 2 of 2 here],Ki,Glucocorticoid receptor,210 nM
"CC1=CC(C)(C)Nc2ccc3c(c21)C(c1ccc(Cl)c(C)c1)Oc1ccc(F)cc1-3 (single isomer, unassigned; (-)) [listing 2 of 2 here]",EC50,Progesterone receptor [1],2.4 nM
same,Ki,Progesterone receptor [2],0.4 nM
"CC1=CC(C)(C)Nc2ccc3c(c21)C(c1cccc(Cl)c1)Oc1ccc(F)cc1-3 (single isomer, unassigned; (-)) [listing 1 of 2 here]",EC50,Progesterone receptor [1],1.3 nM
same,Ki,Progesterone receptor [2],0.1 nM
"CC1=CC(C)(C)Nc2ccc3c(c21)C(c1cccc(Cl)c1)Oc1ccc(F)cc1-3 (single isomer, unassigned; (+)) [listing 2 of 2 here]",Efficacy,[5],83
"CC1=CC(C)(C)Nc2ccc3c(c21)C(c1cccc(Cl)c1)Oc1ccc(F)cc1-3 (single isomer, unassigned; (-)) [listing 2 of 2 here]",Efficacy,[5],125
same,Fold induction,[4],3.6
CC1=CC(C)(C)Nc2ccc3c(c21)C(c1cccc(Cl)c1)Oc1ccc(F)cc1-3 (racemic) [listing 2 of 2 here],Efficacy,[5],117
CC1=CC(C)(C)Nc2ccc3c(c21)C(c1ccc(Cl)c(C)c1)Oc1ccc(F)cc1-3 (stereo in doubt) [listing 1 of 2 here],Efficacy,[5],43
CC#C[C@]1(O)CC[C@H]2[C@@H]3CCC4=CC(=O)CCC4=C3[C@@H](c3ccc(N(C)C)cc3)C[C@@]21C.CC1=CC(C)(C)Nc2ccc3c(c21)C(c1ccc(Cl)c(C)c1)Oc1ccc(F)cc1-3,Pregnant,[6],50%
same,Implants,[7],6.6
same,Pregnant,[8],30%
same,No. pregnant/mated,[9],3
same,No. pregnant/mated,[10],5
same,Corpora lutea,[11],13
same,Corpora lutea,[12],13.8
same,Implants,[13],2.2
CC1=CC(C)(C)Nc2ccc3c(c21)C(c1ccc(Cl)c(C)c1)Oc1ccc(F)cc1-3 (stereo in doubt) [listing 2 of 2 here],EC50,Progesterone receptor [1],147 nM
same,Ki,Progesterone receptor [2],60 nM
